Experimental data published in PubChem BioAssay AID651628 (The Scripps Research Institute Molecular Screening Center, 2012).
Active and inactive are the calls of the source.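 The calls were made as follows: active = at least one off-target enzyme showing weaker fluorescent probe labeling in any proteome panel; inactive = no off-target enzyme affected in any panel.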

tested on: Soluble Proteome; experiment: anti-target inhibition in MCF7 proteome, late-stage follow-up, selectivity assay for PAD4 inhibitor project, cell lysate, gel-based fluorescence, soluble and membrane fractions (AID 651628); conditions: CA-Rh gel-based ABPP, anti-target count, at 50 µM, stronger effect = higher value
Outline: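 Material: MCF7 cell proteome, soluble or membrane fraction | Medium: DPBS | Doses: Compound at 10 or 50 µM | Schedule: Compound 1 h, probe 1 h, 25 °C | Measured by: SDS-PAGE separation with in-gel fluorescence scanning of labelled bands | Control set: DMSO-only reference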

Number of anti-targets, inactive:
COC(=O)c1cccc(-c2ccc3c(n2)C(=O)C(N)=CC3=O)n1 0
COC1=C(N)C(=O)c2ncccc2C1=O 0
COC(=O)c1nc(C(=O)OC)c(NC(C)=O)c(-c2ccccc2Br)c1C 0
NC1=CC(=O)c2cccnc2C1=O 0
COC(=O)c1cccc(-c2ccc3c(n2)C(=O)C(Br)=CC3=O)n1 0
NC1=CC(=O)c2ccc(-c3cccc(C(=O)O)n3)nc2C1=O 0
COC1=C(N)C(=O)c2nc(-c3nc(C(=O)O)c(C)c(-c4ccc(OC)c(OC)c4O)c3N)ccc2C1=O 0
NC1=CC(=O)c2ccc(-c3ccccn3)nc2C1=O 0

Number of anti-targets, active:
COC1=CC(=O)c2nc(C#N)ccc2C1=O > 5
O=C1C=C(Br)C(=O)c2ncccc21 > 5
COC1=C(Br)C(=O)c2nc(-c3ccccn3)ccc2C1=O > 5
COC1=C(I)C(=O)c2nc(C#N)ccc2C1=O > 5
O=C1C(O)=C(O)C(=O)c2ncccc21 3
COC1=C(Br)C(=O)c2ncccc2C1=O > 5
